Screening data as filed in PubChem BioAssay.
The list is not random: actives were taken first. Their share in the collection is about 0.55%.
TRPML3 ag: human mucolipin-3 channel agonism; 0.29% of 220,000 active; activation, % at 3 µM; HEK293 TRPML3-YFP, Fluo-8 calcium fluorescence; 100% = the carbachol control signal;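 active = activation above its plate's cutoff, the mean activation of the plate's test wells plus 3 SD, cut at about 12% in these data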;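 note: 0% = DMSO only wells and 100% = carbachol wells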
Target sequence (Q8TDD5 whole entry, looked up): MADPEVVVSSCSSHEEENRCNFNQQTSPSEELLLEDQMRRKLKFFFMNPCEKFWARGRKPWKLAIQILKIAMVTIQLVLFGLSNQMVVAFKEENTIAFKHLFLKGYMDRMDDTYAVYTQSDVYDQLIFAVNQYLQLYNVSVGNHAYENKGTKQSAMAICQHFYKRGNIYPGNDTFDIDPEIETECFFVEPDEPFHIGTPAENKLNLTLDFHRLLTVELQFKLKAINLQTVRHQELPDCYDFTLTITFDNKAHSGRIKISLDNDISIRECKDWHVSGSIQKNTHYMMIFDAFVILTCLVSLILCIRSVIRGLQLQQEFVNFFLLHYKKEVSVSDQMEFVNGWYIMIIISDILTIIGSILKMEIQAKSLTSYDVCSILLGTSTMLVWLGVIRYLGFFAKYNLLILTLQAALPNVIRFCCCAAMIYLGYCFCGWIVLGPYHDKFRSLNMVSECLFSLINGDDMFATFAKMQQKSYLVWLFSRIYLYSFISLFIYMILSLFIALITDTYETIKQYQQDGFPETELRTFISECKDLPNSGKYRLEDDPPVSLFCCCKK
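Test system: HEK293 cells stably carrying human TRPML3-YFP; Doses: single dose, 3 µM final nominal compound, 0.3% DMSO final; Schedule: dye loading 1 h 37 °C then 30 min ambient, 125 s read; Technique: Fluo-8 calcium fluorescence; Benchmarks: high control carbachol 87 µM, low control DMSO.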
TRPN1 ag: agonists of zebrafish TRPN1 channel. activation, % at 3 µM. HEK293 zebrafish TRPN1-YFP, Fluo-8 calcium fluorescence; 100% = response to 87 µM carbachol. 0.18% of 220,000 active;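 active = activation above its plate's cutoff, the mean activation of test wells on that plate plus 3 SD, cut at about 19% in these data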;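 note: 0% = DMSO alone and 100% = 87 µM carbachol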
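Material: zebrafish TRPN1-YFP in HEK293 cells. Doses: one dose of 3 µM, 0.3% DMSO. Incubation: dye 1 h 37 °C plus 30 min RT. Measured by: intracellular calcium fluorescence with Fluo-8.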
OXTR potentiate: human OXTR potentiation; CHO-OTR cells, Fluo-8 calcium fluorescence, potentiator mode; 0% = oxytocin EC15, 100% = EC100; activation, % at 3 µM; 0.061% of 320,000 active; AID 2445;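 active = activation above that plate's cutoff, the mean activation of tested compounds plus 3 SD, cut at about 6.6% in these data, passing the limit was not always enough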;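 note: 100% uses oxytocin at 75 nM as the full agonist control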
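Replication – single well per compound, singlicate · Assay system – CHO cell line stably expressing human OTR · Timing – 6 min pre-incubation, 100 s read · Measure – normalized max/min fluorescence ratio, % activation · Doses – 3.0 µM, one dose · Detection – Fluo-8 calcium dye fluorescence · Probe or stimulus – oxytocin near EC15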
OXTR agonist: activates the human oxytocin receptor. P30559. CHO-OTR cells, Fluo-8 calcium fluorescence; normalized: DMSO 0%, oxytocin 100%. activation, % at 3 µM. 0.32% of 320,000 active. AID 2435;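 active = activation above the mean of all tested compounds plus 3 SD, cutoff set per screening run, cut at about 20% in these data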;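 note: peak over basal fluorescence ratio from a 100 s FLIPR kinetic read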
V1R ag counter: activates human V1a receptor in oxytocin agonist counter-screen; P37288; CHO-V1R cells, Fluo-8 calcium fluorescence, agonist mode; 0% DMSO, 100% 3 nM vasopressin; activation, % at 3 µM; 0.25% of 320,000 active; AID 2797;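 active = activation above the mean activation of all tested compounds plus 3 SD, per screening run, cut at about 20% in these data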;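 note: signal is peak over basal fluorescence ratio across a 100 second FLIPR read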
OXTR pot cf: confirmation of human oxytocin receptor potentiators; shares compounds with OXTR potentiate; CHO-OTR cells, Fluo-8 calcium fluorescence, potentiation; scaled from low-dose to maximal oxytocin; activation, % at 3 µM; 180 tested, under 10 active;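 active = mean percent activation over triplicates above a cutoff set from solvent-only control plates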;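 note: compounds tested in the presence of an EC15 dose of oxytocin; 0% = EC15 oxytocin with DMSO and 100% = EC100 oxytocin with DMSO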
Numbers without * were called inactive; . = no result given.

SMILES	TRPML3 ag	TRPN1 ag	OXTR potentiate	OXTR agonist	V1R ag counter	OXTR pot cf
O=C(NC1CCCCC1)C1CCN(S(=O)(=O)c2cccc3cccnc23)CC1	1.0	0.5	14.5*	1.4	0.7	-4.2
COc1cc(OC)cc(C(=O)N2CCN(S(=O)(=O)c3ccc(Cl)s3)CC2)c1	.	.	-8.7	-0.7	0.9	.
CC(=O)C1=C(O)C(=O)N(c2ccc(Br)cc2)C1c1ccc(Br)cc1 (stereo not drawn)	.	.	-4.0	-0.2	0.5	.
COc1ccc(-c2nnc(Nc3ccc(OC)c(C(=O)N4CCCCC4)c3)c3ccccc23)cc1	-1.4	-2.7	13.0*	0.2	2.2	1.4
COc1ccc(N2C(=O)C(F)(F)C2c2cccc(F)c2)cc1 (stereo not drawn)	3.2	-1.3	-12.0	-2.0	0.9	.
CCOC(=O)c1ccc2nc(NC(=O)C(C)C)sc2c1	0.3	-1.3	-2.6	-1.3	-1.4	.
O=C(CNS(=O)(=O)c1ccc(Br)cc1)NCc1ccncc1	.	.	-4.0	-0.2	-0.9	.
Cn1c(=O)c2[nH]c(-c3ccccc3Cl)c(O)c2n(C)c1=O	7.1	10.7	22.4*	1.2	3.0	-4.6
COc1ccc(C2(C)NC(=O)N(CC(=O)Nc3cccnc3Cl)C2=O)cc1 (stereo not drawn)	.	.	-3.2	7.0	4.8	.
CCCCn1c(N)c(N(CC)C(=O)c2ccc(-c3ccc(Cl)cc3)o2)c(=O)[nH]c1=O	.	.	11.5*	-0.1	0.0	-10.7
CCOc1ccc(-c2c(C(=O)N/N=C/c3ccc(O)cc3)nnn2-c2nonc2N)cc1	0.7	0.9	9.6*	0.4	-0.2	2.1
CC(Sc1ccc(Cl)cc1)C(=O)NCc1ccc2c(c1)OCO2 (stereo not drawn)	-0.3	-1.1	9.4*	-2.4	-0.5	0.0
O=C(N/N=C/c1cn(-c2ccccc2)nc1-c1ccccc1)c1ccco1	-0.6	0.7	9.9*	-1.3	-0.9	-2.5
CCOC(=O)N1CCC(NC(=O)C2CCN(S(=O)(=O)c3cccc4cccnc34)CC2)CC1	0.3	1.1	-8.0	-0.3	-0.3	.
Cc1ccc2c(c1)-n1c(nc3cc(Cl)ccc3c1=O)C(CC(C)C)NC2=O (stereo not drawn)	.	.	13.3*	-1.3	0.9	-0.5
O=C(O)/C=C/c1ccc([N+](=O)[O-])o1	1.9	4.2	-3.8	1.9	4.2	.
O=C(O)CN(c1ccccc1F)S(=O)(=O)c1ccccc1	0.2	0.6	10.7*	1.0	0.1	-5.0
CC(=O)O/N=C(\N)c1ccc(-c2csnn2)cc1	0.6	0.4	-4.8	-1.6	-0.9	.
CC(NC(=O)/C(C#N)=C/c1ccc(C(=O)O)cc1)c1ccccc1 (stereo not drawn)	.	.	13.3*	1.3	0.3	3.0
CCN(CC)S(=O)(=O)c1ccc(C)c(NC(=O)c2cc(C)oc2C)c1	-0.2	-2.3	12.6*	0.1	-1.1	-5.8
O=C(O)c1ccc2c(c1)C(=O)N(Cc1ccc3c(c1)OCO3)C2=O	0.4	1.0	11.1*	0.2	0.0	-5.0
Cc1cc(C)c2c(=O)n(CC(=O)NC3CCCC3)sc2n1	1.2	-0.1	-1.6	4.0	4.3	.
Cn1cnnc1SCC(=O)Nc1ccccc1Oc1ccccc1	0.2	0.3	-7.7	0.2	0.2	.
CCN1C(=O)N(CC)c2cccc3cccc1c23	.	.	11.4*	-2.3	-1.4	-3.7
COC(=O)c1ccc(NC(=O)Cn2nc(C(=O)Nc3ccc(C)cc3)ccc2=O)cc1	.	.	1.2	-0.2	0.0	.
O=C(CCCSc1nc2ccccc2[nH]1)NCc1ccccc1	-0.6	-1.5	12.0*	-1.2	2.5	-8.2
Cc1cccn2cc(CNC(=O)C3CCCCC3)nc12	1.1	-0.1	-1.0	0.1	-0.3	.
CCS(=O)(=O)N1CCN(C(=O)c2cccc3ccccc23)CC1	.	.	2.6	0.1	1.3	.
Cc1cccc(Nc2ccncc2S(N)(=O)=O)c1	.	.	-4.1	0.3	0.3	.
